Measurements from ChEMBL document CHEMBL1938295, “Synthesis of substituted benzimidazolyl curcumin mimics and their anticancer activity” (Bioorg Med Chem Lett, 2012).

Columns and labels:
Assay type in all cases: functional, cell-based
NCI-H460 = experiment: Cytotoxicity against human H460 cells after 24 to 48 hrs by MTT assay
Method in brief: (§1)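 Treatment began 24 h after seeding. Compounds were dissolved in DMSO and diluted in DMEM to final 1, 5, 10, 20 and 40 μM, then incubated 24 or 48 h. MTT (0.5 mg/ml) was added for 3 h at 37 °C, formazan dissolved in DMSO, and absorbance read at 595 nm. Each assay was run in triplicate. IC50 came from nonlinear regression of a sigmoid dose-response curve, accepted when R^2 >0.95.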

MCF7 = experiment: Cytotoxicity against human MCF7 cells after 24 to 48 hrs by MTT assay
HepG2 = experiment: Cytotoxicity against human HepG2 cells after 24 to 48 hrs by MTT assay; method in brief: as §1
SH-SY5Y = experiment: Cytotoxicity against human SH-SY5Y cells after 24 to 48 hrs by MTT assay; method in brief: as §1

Q: Which results are given for `COc1cc(/C=C/C(=O)/C=C/c2nc3ccccc3n2C)ccc1O`?
A: IC50 (NCI-H460): 7 µM; IC50 (MCF7): 3.7 µM; IC50 (HepG2): 2.9 µM; IC50 (SH-SY5Y): 4.7 µM

Q: With `COc1cc(/C=C/C(=O)/C=C/c2nc3cc(C)ccc3n2C)ccc1O` as the molecule, how does the IC50 (NCI-H460) read?
A: 7.7 µM

Q: What about the IC50 (MCF7) of the same molecule?
A: 4.5 µM

Q: And the IC50 (HepG2)?
A: 4.2 µM

Q: And the IC50 (SH-SY5Y)?
A: 4.7 µM

Q: For `COc1cc(/C=C/C(=O)/C=C/c2nc3c(C)cccc3n2C)ccc1O`, which IC50 (NCI-H460) is on record?
A: 3 µM

Q: And the IC50 (MCF7)?
A: 3.5 µM

Q: And the IC50 (HepG2)?
A: 1.9 µM

Q: And the IC50 (SH-SY5Y)?
A: 1 µM

Q: `COc1cc(/C=C/C(=O)/C=C/c2nc3c(C)c(C)ccc3n2C)ccc1O` was tested. Which IC50 (NCI-H460) did it give?
A: 31.9 µM

Q: And the IC50 (MCF7)?
A: 14.1 µM

Q: What about the IC50 (HepG2) of the same molecule?
A: 8.5 µM

Q: What about the IC50 (SH-SY5Y) of the same molecule?
A: 19 µM

Q: `COc1ccc2c(c1)nc(/C=C/C(=O)/C=C/c1ccc(O)c(OC)c1)n2C` was tested. Which IC50 (NCI-H460) did it give?
A: 12.7 µM

Q: What about the IC50 (MCF7) of the same molecule?
A: 3.9 µM

Q: And the IC50 (HepG2)?
A: 3.8 µM

Q: And the IC50 (SH-SY5Y)?
A: 4.8 µM

Q: How did the IC50 (NCI-H460) turn out when `COc1cc(/C=C/C(=O)/C=C/c2nc3cc(Cl)ccc3n2C)ccc1O` was run?
A: 8.9 µM

Q: What about the IC50 (MCF7) of the same molecule?
A: 4.4 µM

Q: And the IC50 (HepG2)?
A: 4 µM

Q: And the IC50 (SH-SY5Y)?
A: 4.7 µM

Q: `COc1cc(/C=C/C(=O)/C=C/c2nc3cc([N+](=O)[O-])ccc3n2C)ccc1O` was tested. Which IC50 (NCI-H460) did it give?
A: 6.7 µM

Q: What about the IC50 (MCF7) of the same molecule?
A: 3.7 µM

Q: And the IC50 (HepG2)?
A: 3.7 µM

Q: And the IC50 (SH-SY5Y)?
A: 4.6 µM

Q: For `COc1cc(/C=C/C(=O)/C=C/c2nc3cc(O)ccc3n2C)ccc1O`, which IC50 (NCI-H460) is on record?
A: 7.6 µM

Q: What about the IC50 (MCF7) of the same molecule?
A: 2.9 µM

Q: What about the IC50 (HepG2) of the same molecule?
A: 3.6 µM

Q: What about the IC50 (SH-SY5Y) of the same molecule?
A: 4.8 µM

Q: Which IC50 (NCI-H460) does the source give for `COc1ccc(/C=C/C(=O)/C=C/c2nc3ccccc3n2C)cc1O` here?
A: 6.9 µM

Q: And the IC50 (MCF7)?
A: 3.6 µM

Q: What about the IC50 (HepG2) of the same molecule?
A: 2.9 µM

Q: What about the IC50 (SH-SY5Y) of the same molecule?
A: 4.8 µM

Q: `COc1ccc(/C=C/C(=O)/C=C/c2nc3cc(C)ccc3n2C)cc1O` was tested. Which IC50 (NCI-H460) did it give?
A: 7.7 µM

Q: What about the IC50 (MCF7) of the same molecule?
A: 3.6 µM

Q: What about the IC50 (HepG2) of the same molecule?
A: 3.3 µM

Q: And the IC50 (SH-SY5Y)?
A: 4.8 µM

Q: With `COc1ccc(/C=C/C(=O)/C=C/c2nc3c(C)cccc3n2C)cc1O` as the molecule, how does the IC50 (NCI-H460) read?
A: 25.4 µM

Q: What about the IC50 (MCF7) of the same molecule?
A: 7.4 µM

Q: What about the IC50 (HepG2) of the same molecule?
A: 14.7 µM

Q: What about the IC50 (SH-SY5Y) of the same molecule?
A: 19.1 µM

Q: Which IC50 (NCI-H460) does the source give for `COc1ccc(/C=C/C(=O)/C=C/c2nc3c(C)c(C)ccc3n2C)cc1O` here?
A: 7.3 µM

Q: And the IC50 (MCF7)?
A: 3.5 µM

Q: And the IC50 (HepG2)?
A: 3.9 µM

Q: And the IC50 (SH-SY5Y)?
A: 4.8 µM

Q: How did the IC50 (NCI-H460) turn out when `COc1ccc2c(c1)nc(/C=C/C(=O)/C=C/c1ccc(OC)c(O)c1)n2C` was run?
A: 11.7 µM

Q: What about the IC50 (MCF7) of the same molecule?
A: 3.7 µM

Q: And the IC50 (HepG2)?
A: 4.2 µM

Q: And the IC50 (SH-SY5Y)?
A: 4.8 µM

Q: `COc1ccc(/C=C/C(=O)/C=C/c2nc3cc(Cl)ccc3n2C)cc1O` was tested. Which IC50 (NCI-H460) did it give?
A: 7.3 µM

Q: What about the IC50 (MCF7) of the same molecule?
A: 3.5 µM

Q: And the IC50 (HepG2)?
A: 4.1 µM

Q: And the IC50 (SH-SY5Y)?
A: 4.8 µM

Q: For `COc1ccc(/C=C/C(=O)/C=C/c2nc3cc([N+](=O)[O-])ccc3n2C)cc1O`, which IC50 (NCI-H460) is on record?
A: 10.5 µM

Q: What about the IC50 (MCF7) of the same molecule?
A: 4.8 µM

Q: And the IC50 (HepG2)?
A: 4.6 µM

Q: What about the IC50 (SH-SY5Y) of the same molecule?
A: 8.1 µM

Q: With `COc1ccc(/C=C/C(=O)/C=C/c2nc3cc(O)ccc3n2C)cc1O` as the molecule, how does the IC50 (NCI-H460) read?
A: 7.2 µM

Q: What about the IC50 (MCF7) of the same molecule?
A: 1.9 µM

Q: And the IC50 (HepG2)?
A: 3.7 µM

Q: And the IC50 (SH-SY5Y)?
A: 4.6 µM

Q: Which IC50 (NCI-H460) does the source give for `COc1cc(/C=C/C(=O)CC(=O)/C=C/c2ccc(O)c(OC)c2)ccc1O` [CURCUMIN] here?
A: 51.3 µM

Q: What about the IC50 (MCF7) of the same molecule?
A: 49.8 µM

Q: What about the IC50 (HepG2) of the same molecule?
A: 87.5 µM

Q: And the IC50 (SH-SY5Y)?
A: 105 µM

Q: What does the source list for `CC(=O)O[C@H]1C(=O)[C@@]2(C)[C@H]([C@H](OC(=O)c3ccccc3)[C@]3(O)C[C@H](OC(=O)[C@H](O)[C@@H](NC(=O)c4ccccc4)c4ccccc4)C(C)=C1C3(C)C)[C@]1(OC(C)=O)CO[C@@H]1C[C@@H]2O` [PACLITAXEL]?
A: IC50 (NCI-H460): 0.008 µM; IC50 (HepG2): 0.007 µM; IC50 (SH-SY5Y): 0.004 µM
